Measured values: ChEMBL document CHEMBL1127483, “Synthesis and structure activity relationships of cis- and trans-2,3,4,4a,9,9a-hexahydro-1H-indeno[2,1-c]pyridines for 5-HT receptor subtypes” (J Med Chem, 1994)

Assays:
[1] = target: Serotonin 2 (5-HT2) receptor (Rattus norvegicus, UniProt P30994+P08909+P14842); experiment: Displacement of [3H]ketanserin from 5-hydroxytryptamine 2 receptor; type: protein assay
[2] = target: 5-hydroxytryptamine receptor 1B (Rattus norvegicus, UniProt P28564); experiment: Inhibition of [3H]5-HT binding to 5-hydroxytryptamine 1B receptor
Chain of 5-hydroxytryptamine receptor 1B (P28564 whole entry): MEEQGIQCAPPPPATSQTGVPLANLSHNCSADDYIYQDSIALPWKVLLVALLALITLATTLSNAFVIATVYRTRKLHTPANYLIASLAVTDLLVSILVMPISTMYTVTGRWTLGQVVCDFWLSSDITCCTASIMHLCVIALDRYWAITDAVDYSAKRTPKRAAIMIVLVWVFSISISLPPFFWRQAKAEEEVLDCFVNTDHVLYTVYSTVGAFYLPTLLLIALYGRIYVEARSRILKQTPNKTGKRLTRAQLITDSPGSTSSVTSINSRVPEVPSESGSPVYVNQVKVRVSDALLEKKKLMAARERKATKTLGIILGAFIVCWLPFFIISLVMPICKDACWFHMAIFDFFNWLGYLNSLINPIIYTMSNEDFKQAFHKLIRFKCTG
In short: (§1)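 [3H]5-HT binding to 5-HT1 sites. The 5-HT1A component was distinguished by masking 5-HT1A sites with 1 µM S-spiroxatrine. Values are geometric means.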

[3] = target: T1, 5-hydroxytryptamine receptor 1A (Rattus norvegicus, UniProt P19327); experiment: Binding affinity for 5-hydroxytryptamine 1A receptor with [3H]5-HT; in short: as §1
T1 sequence (P19327 whole entry): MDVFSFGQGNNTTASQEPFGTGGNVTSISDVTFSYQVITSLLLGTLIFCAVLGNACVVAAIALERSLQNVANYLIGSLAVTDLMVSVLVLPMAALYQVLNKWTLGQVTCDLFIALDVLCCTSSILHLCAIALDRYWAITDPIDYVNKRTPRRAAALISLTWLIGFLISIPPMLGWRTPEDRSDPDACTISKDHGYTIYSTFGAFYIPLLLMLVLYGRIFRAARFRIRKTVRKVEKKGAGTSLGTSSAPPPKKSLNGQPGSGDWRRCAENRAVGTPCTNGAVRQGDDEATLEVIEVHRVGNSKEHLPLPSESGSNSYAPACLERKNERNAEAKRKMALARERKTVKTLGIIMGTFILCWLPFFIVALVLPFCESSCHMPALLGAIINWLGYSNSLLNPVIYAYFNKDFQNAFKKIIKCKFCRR

SMILES | Ki [1] [µM] | Ki [2] [µM] | Ki [3] [µM]
CCCN1CC[C@H]2c3c(cccc3OC)C[C@@H]2C1 | 0.688 | 5.01 | 0.0762
COc1cccc2c1C1CCN(CCNC(=O)c3ccc(F)cc3)CC1C2 (stereo not given) | 0.0289 | 0.888 | 0.000588
COc1cccc2c1C1CCN(CCCN3C(=O)c4ccccc4S3(=O)=O)CC1C2 (stereo not given) | 0.003 | 0.845 | 0.000891
CCCN(CCC)C1CCc2cccc(O)c2C1 (stereo not given) [8-OH-DPAT] | > 10 |  | 
COc1cccc2c1[C@@H]1CCN(CCCCN3C(=O)CC4(CCCC4)CC3=O)C[C@H]1C2 | 0.0093 | 0.8 | 0.00165
COc1cccc2c1C1CCN(CCCCN3C(=O)C4C5C=CC(C6C=CC65)C4C3=O)CC1C2.Cl (trans isomer) | 0.00258 | 1.31 | 0.0036
COc1cccc2c1[C@@H]1CCN(CCCN3C(=O)CC4(CCCC4)CC3=O)C[C@H]1C2 | 0.0159 | 7.36 | 0.0512
COc1cccc2c1[C@@H]1CCN(CCCCN3C(=O)CC4(CCCC4)CC3=O)C[C@@H]1C2 | 0.0359 | 13.6 | 0.0545
COc1cccc2c1[C@@H]1CCN(CCCN3C(=O)CC4(CCCC4)CC3=O)C[C@@H]1C2 | 0.0174 | 96.4 | 0.692
COc1cccc2c1C1CCN(CCCCN3C(=O)c4ccccc4S3(=O)=O)CC1C2 (stereo not given) | 0.0334 | 0.325 | 0.00198
CCCN1CC[C@H]2c3c(cccc3OC)C[C@H]2C1 | 0.965 | 48.5 | 
